Measurements of several laboratories.
Each line is one published result; the experiments were not run side by side.
KIT L576P: Mast/stem cell growth factor receptor Kit (KIT, Homo sapiens, UniProt P10721, L576P)
KIT autoinhibited: Mast/stem cell growth factor receptor Kit, autoinhibited (KIT, Homo sapiens, UniProt P10721)
KIT D816V: Mast/stem cell growth factor receptor Kit (KIT, Homo sapiens, UniProt P10721, D816V)
KIT T670I/V559D: Mast/stem cell growth factor receptor Kit (KIT, Homo sapiens, UniProt P10721, T670I/V559D)
KIT V559D: Mast/stem cell growth factor receptor Kit (KIT, Homo sapiens, UniProt P10721, V559D)
KIT V559D/V654A: Mast/stem cell growth factor receptor Kit (KIT, Homo sapiens, UniProt P10721, V559D/V654A)
KIT D816H: Mast/stem cell growth factor receptor Kit (KIT, Homo sapiens, UniProt P10721, D816H)
KIT A829P: Mast/stem cell growth factor receptor Kit (KIT, Homo sapiens, UniProt P10721, A829P)
KIT: Mast/stem cell growth factor receptor Kit (KIT, Homo sapiens, UniProt P10721)

For COc1cnc(Nc2cccc(S(N)(=O)=O)c2)nc1N1CCN(c2ccccc2)CC1, the remaining binding was 80% (KIT L576P; binding; competition with immobilised ligand; 1 µM).
With COc1ncc2cc3ccccc3nc2c1C#N the remaining binding was 98% (KIT autoinhibited; cell-free assay; competition with immobilised ligand; 5 µM).
For O=C(Nc1cccnn1)N1CC(C/C=C/c2cncc(Oc3ccc(C(F)(F)F)cn3)n2)C1, the remaining binding was 100% (KIT D816V; cell-free assay; competition with immobilised ligand; 1 µM).
The remaining binding of N[C@H]1CCN(c2nccc(-c3cnn4ncccc34)n2)C1 is reported as 100% (KIT T670I/V559D; binding; 1 µM).
With COc1ccc2c(O[C@@H]3C[C@H]4C(=O)N[C@]5(C(=O)O)CC5/C=C\CCCCC[C@H](NC(=O)OC5CCCC5)C(=O)N4C3)cc(-c3csc(NC(=O)C(C)C)n3)nc2c1C (stereo partly drawn) the remaining binding was 76% (KIT T670I/V559D; cell-free assay; competition with immobilised ligand; 1 µM).
With CN(c1nccc(-c2cnn3ncccc23)n1)C1CC1 the remaining binding was 85% (KIT D816V; binding; 1 µM).
Nc1ncc2c(n1)-c1c([nH]c3ccc(C#CC4CC4)cc13)CCCC2 gave a remaining binding of 100% (KIT V559D; binding; competition with immobilised ligand; 1 µM).
The remaining binding of Cc1cc(NC(=O)c2cccc(S(F)(F)(F)(F)F)c2)cc(-n2ccn3nc(-c4cccnc4)cc23)c1 is reported as 70.3% (KIT autoinhibited; cell-free assay; competition with immobilised ligand; 1 µM).
CNC(=O)[C@@H]1CC[C@@H](n2c(-c3ccc4cnccc4c3)nc3ccc(C(=O)NCc4cccc(C(N)=O)c4)cc32)C1 has a remaining binding of 96% (KIT V559D/V654A; binding; competition with immobilised ligand; 1 µM).
CN1CCN(c2ccc(Nc3nccc(-c4ccccc4)n3)cc2C(F)(F)F)CC1 gave a remaining binding of 6.8% (KIT D816V; binding; 10 µM).
With CN(C)c1nccc(-c2cnc3ncccn23)n1 the remaining binding was 81% (KIT V559D; binding; 1 µM).
O=C(c1ccc(Nc2nccc(-c3cc4ccccc4s3)n2)cc1)N1CCC(N2CCCC2)CC1 gave a remaining binding of 18% (KIT D816H; binding; competition with immobilised ligand; 1 µM).
COc1cnc(Nc2cccc(S(N)(=O)=O)c2)nc1N1CCN(c2ccccc2)C(=O)C1 gave a remaining binding of 100% (KIT T670I/V559D; binding; competition with immobilised ligand; 1 µM).
For F[C@@H]1CCN(c2nccc(-c3cnn4ncccc34)n2)C1, the remaining binding was 92% (KIT L576P; binding; 1 µM).
For CN(C)C(=O)Cn1cc(-c2nc(C3(c4ccc(-c5cnc(N)nc5)cc4)CC3)no2)cn1, the remaining binding was 93% (KIT A829P; cell-free assay; competition with immobilised ligand; 1 µM).
With CN1CCN(c2ccc(Nc3nccc(-c4cccc([N+](=O)[O-])c4)n3)cc2C(F)(F)F)CC1 the remaining binding was 0.05% (KIT L576P; binding; 10 µM).
With CN(C)c1nccc(-c2cnn3ncccc23)n1 the remaining binding was 60% (KIT D816V; binding; 1 µM).
Cc1nc(NC(=O)N2CCC[C@H]2C(N)=O)sc1-c1ccnc(C(C)(C)C(F)(F)F)c1 gave a remaining binding of 100% (KIT; binding; competition with immobilised ligand; 10 µM).
O=C(c1ccc(Nc2ncc(Cl)c(-c3cc4ccccc4s3)n2)cc1)N1CCC(N2CCCC2)CC1 has a remaining binding of 50% (KIT V559D/V654A; binding; competition with immobilised ligand; 1 µM).
CCc1ccccc1C(=O)Nc1n[nH]c2c(C)c(F)c(C3C(C#N)=C(C)N(C)C(C)=C3C#N)cc12 gave a remaining binding of 84% (KIT; cell-free assay; competition with immobilised ligand; 1 µM).
For O=C(NCCCN1CCOCC1)c1ccc(Nc2ncc(Cl)c(-c3ccc(Cl)s3)n2)cc1, the remaining binding was 0.05% (KIT V559D; binding; competition with immobilised ligand; 1 µM).
With C[C@@H](c1ccc(-n2cnc3c(N)ncnc32)cc1)N1CCc2nn(C)c(Cc3ccccc3)c2C1=O the remaining binding was 52% (KIT A829P; binding; competition with immobilised ligand; 0.1 µM).
O=C(N[C@H]1CCCCC/C=C\C2C[C@@]2(C(=O)O)NC(=O)[C@@H]2C[C@@H](Oc3ccncc3)CN2C1=O)OC1CCCC1 (stereo partly drawn) has a remaining binding of 63% (KIT V559D/V654A; binding; competition with immobilised ligand; 1 µM).
For O=C(c1ccc(Nc2ncc(Cl)c(-c3ccc(Cl)s3)n2)cc1)N1CCC(N2CCCC2)CC1, the remaining binding was 1.4% (KIT L576P; binding; competition with immobilised ligand; 1 µM).
C[C@H]1CCN(c2nccc(-c3cnn4ncccc34)n2)C1 gave a remaining binding of 79% (KIT V559D/V654A; binding; 1 µM).
The remaining binding of O=C(NCC1CCOCC1)c1n[nH]cc1NC(=O)c1c(F)cccc1F is reported as 69% (KIT D816H; binding; competition with immobilised ligand; 1 µM).
Cc1cnc(Nc2ccc(C(=O)N3CCC(N4CCCC4)CC3)cc2)nc1-c1cc2ccccc2s1 gave a remaining binding of 22% (KIT autoinhibited; binding; competition with immobilised ligand; 1 µM).
The remaining binding of Cc1c(NC(=O)c2cc(C(N)=O)nc3cc(F)ccc23)c(C(F)(F)F)nn1Cc1ccc(C(C)(C)C)cc1 is reported as 100% (KIT D816H; cell-free assay; competition with immobilised ligand; 1 µM).
For C=CC(=O)N1CCC(C(=O)NCC(=O)N2CCN(c3nc(-c4cnc(N)nc4C(F)F)nc(N4CCOCC4)n3)CC2)CC1, the remaining binding was 35% (KIT autoinhibited; binding; competition with immobilised ligand; 1 µM).
With c1cncc(-c2cccc(Nc3nccc(NC4CCCCC4)n3)c2)c1 the remaining binding was 0% (KIT L576P; binding; competition with immobilised ligand; 10 µM).
CN(C)c1ncc(F)c(-c2cnn3ncccc23)n1 gave a remaining binding of 73% (KIT autoinhibited; binding; 1 µM).
With CCN1CCN(Cc2ccc(C(=O)Nc3ccc(C)c(Oc4ccc5c(c4)CC(=O)N5)c3)cc2C(F)(F)F)CC1 the remaining binding was 0.4% (KIT V559D; binding; competition with immobilised ligand; 1 µM).
For O=C(Nc1c[nH]nc1C(=O)NC1CCNCC1)c1cc(F)cc(F)c1, the remaining binding was 82% (KIT autoinhibited; binding; competition with immobilised ligand; 1 µM).
O=C(NCCCN1CCOCC1)c1ccc(Nc2nccc(-c3cc4ccccc4s3)n2)cc1 gave a remaining binding of 63% (KIT; binding; competition with immobilised ligand; 1 µM).
For CN1CCN(c2cnc3c(C4CCN(C(=O)c5ccc(OC(F)(F)F)cc5N)CC4)ncnc3c2)CC1, the remaining binding was 85% (KIT autoinhibited; cell-free assay; competition with immobilised ligand; 1 µM).
With c1cnn2ncc(-c3ccnc(N4CCC45COC5)n3)c2c1 the remaining binding was 61% (KIT A829P; binding; 1 µM).
